From paper PMC2780000 (Biochemistry, 2009)
Substitutions are numbered along the chain they refer to.

Key:
Assay in all cases: aerobic spectrophotometric titration of flavin absorbance
Type in all cases: binding
[1] = molecular target: T1, Class 2 dihydroorotate dehydrogenase (DHOD) from E. coli (Escherichia coli, UniProt P0A7E1, T178V)
T1 sequence (P0A7E1 1-336 T178V): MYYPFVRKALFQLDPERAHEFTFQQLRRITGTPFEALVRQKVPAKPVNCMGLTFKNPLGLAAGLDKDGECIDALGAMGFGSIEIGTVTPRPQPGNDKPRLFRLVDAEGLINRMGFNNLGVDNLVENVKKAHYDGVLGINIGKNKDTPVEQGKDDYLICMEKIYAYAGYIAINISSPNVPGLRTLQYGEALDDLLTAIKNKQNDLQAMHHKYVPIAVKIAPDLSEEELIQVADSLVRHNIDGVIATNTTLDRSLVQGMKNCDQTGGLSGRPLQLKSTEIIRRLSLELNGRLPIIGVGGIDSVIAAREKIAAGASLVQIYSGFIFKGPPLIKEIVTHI
Method in brief: (§1)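 Enzymes (wild-type and mutants) expressed from the pAG-1 plasmid in E. coli SØ6645, purified, stored at −80 °C in 50% glycerol, and desalted into buffer before use. The oxidized enzyme in 0.1 M Tris-HCl, pH 8.5, 25 °C, was titrated aerobically with orotate in the same buffer. The flavin absorbance change (456→475 nm red-shift) vs orotate was fit to a binding equation using total enzyme and total ligand to give Kd.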

[2] = molecular target: T2, Class 2 dihydroorotate dehydrogenase (DHOD) from E. coli (Escherichia coli, UniProt P0A7E1, F115L)
T2 sequence (P0A7E1 1-336 F115L): T1 sequence (P0A7E1 1-336 T178V) with F115L, V178T
Method in brief: as §1

[3] = molecular target: T3, Class 2 dihydroorotate dehydrogenase (DHOD) from E. coli (Escherichia coli, UniProt P0A7E1, F115A)
T3 sequence (P0A7E1 1-336 F115A): T1 sequence (P0A7E1 1-336 T178V) with F115A, V178T
Method in brief: as §1

[4] = molecular target: T4, Class 2 dihydroorotate dehydrogenase (DHOD) from E. coli (Escherichia coli, UniProt P0A7E1, F115W)
T4 sequence (P0A7E1 1-336 F115W): T1 sequence (P0A7E1 1-336 T178V) with F115W, V178T
Method in brief: as §1

[5] = molecular target: T5, Class 2 dihydroorotate dehydrogenase (DHOD) from E. coli (Escherichia coli, UniProt P0A7E1, S175A)
T5 sequence (P0A7E1 1-336 S175A): T1 sequence (P0A7E1 1-336 T178V) with S175A, V178T
Method in brief: as §1

[6] = molecular target: T6, Class 2 dihydroorotate dehydrogenase (DHOD) from E. coli (Escherichia coli, UniProt P0A7E1, F115L/T178V)
T6 sequence (P0A7E1 1-336 F115L/T178V): T1 sequence (P0A7E1 1-336 T178V) with F115L
Method in brief: as §1

[7] = molecular target: T7, Class 2 dihydroorotate dehydrogenase (DHOD) from E. coli (Escherichia coli, UniProt P0A7E1, T178S)
T7 sequence (P0A7E1 1-336 T178S): T1 sequence (P0A7E1 1-336 T178V) with V178S
Method in brief: as §1

[8] = molecular target: T8, Class 2 dihydroorotate dehydrogenase (DHOD) from E. coli (Escherichia coli, UniProt P0A7E1, T178A)
T8 sequence (P0A7E1 1-336 T178A): T1 sequence (P0A7E1 1-336 T178V) with V178A
Method in brief: as §1

With `O=C(O)c1cc(=O)[nH]c(=O)[nH]1` [orotate] the Kd [1] was 0.56 ± 0.04 µM, the Kd [2] was 3.7 ± 0.3 µM and the Kd [3] was 3.8 ± 0.5 µM. The Kd [4] was 8.1 ± 0.4 µM, the Kd [5] was 9.9 ± 0.9 µM and the Kd [6] was 4.6 ± 0.3 µM. For the same molecule, the Kd [7] was 1.1 ± 0.4 µM and the Kd [8] was 6.1 ± 0.8 µM.
